# Screening results from PubChem BioAssay.
# Shown are actives, neighbours in structure and some others; about 3.7% of the full set was active somewhere.
# Kir21 block – Kir2.1 (mouse) channel inhibition | B-score at 10 µM | P35561 | HEK293-Kir2.1, FluxOR thallium flux fluorescence; active compounds read low | hit rate 0.85% among 310,000;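 active means fluorescence ratio B-score at or below minus 3 SD of library scores, with starting-brightness B-score within 2 SD, cut at about -4.2 in these data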;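 further: channel flux triggered by added potassium and thallium sulfate stimulus; B-score of peak minus minimum fluorescence over baseline after thallium stimulus; more negative B-score means stronger Kir2.1 block with less thallium influx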
# KCNQ1 block – blocks the human KCNQ1 potassium channel; P51787; CHO-K1 KCNQ1, FluxOR thallium flux fluorescence; active compounds read high; B-score at 10 µM; hit rate 1.3% among 310,000; AID 2642;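 active means compounds whose thallium flux B-score, printed positive for inhibition, exceeds three library SD while starting fluorescence stays within three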;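 further: channel opened by potassium depolarization with thallium stimulus after 20 min compound exposure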
# hERG rescue – hERG (human) protection from proarrhythmic block; Q12809; AID 1511; CHO-hERG, FluxOR thallium flux, dofetilide IC70 present; hit rate 0.51% among 310,000; activation (rescue from dofetilide block), less the hit threshold, % at 10 µM;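 active means activation above the mean of controls blocked by dofetilide plus 5 SD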;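 further: thallium influx through hERG after potassium depolarization seen as dye fluorescence rise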
# KCNK9 inh – blocks the human KCNK9 two-pore domain potassium channel. Q9NPC2. HEK293 KCNK9, FluxOR thallium flux fluorescence; active compounds read low. B-score at 10 µM. hit rate 1.2% among 310,000. AID 488922;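 active means ratio B-score over 3 SD below the library mean, with starting fluorescence within 5 SD of its mean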;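 further: negative B-score means less thallium flux so channel inhibition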
# KCNQ1 act – potentiators or activators of human KCNQ1 potassium channel. P51787. CHO-K1 KCNQ1, thallium flux FluxOR fluorescence; active compounds read high. B-score at 10 µM. hit rate 0.35% among 310,000. AID 2648;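 active means fluorescence ratio B-score, a plate-corrected score, at least three library SD, with initial intensity B-score within 5 SD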
#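 Assay system: CHO-K1 cells stably expressing KCNQ1; Medium: assay buffer with matched DMSO; Also added: K+/Tl+ depolarizing stimulus; Dosing: single dose; Timing: dye 90 min, compound 20 min, room temperature; Measured by: kinetic FluxOR thallium fluorescence, 10-s 1-Hz baseline, 110-s post-stimulus read; Read-out: peak-minus-minimum fluorescence over initial fluorescence, negative-control normalized, B-scored.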
# KCNK3 block – human KCNK3 channel inhibition, primary screen; B-score at 10 µM; AID 602410; CHO-KCNK3 thallium flux, FluxOR fluorescence; active compounds read low; hit rate 0.84% among 340,000; O14649;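 active means B-score under library mean minus 4 SD, starting fluorescence ratio at most library mean plus 5 SD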;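 further: more negative B-score means stronger inhibition of thallium flux through KCNK3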
# Target sequence (O14649 whole entry, looked up): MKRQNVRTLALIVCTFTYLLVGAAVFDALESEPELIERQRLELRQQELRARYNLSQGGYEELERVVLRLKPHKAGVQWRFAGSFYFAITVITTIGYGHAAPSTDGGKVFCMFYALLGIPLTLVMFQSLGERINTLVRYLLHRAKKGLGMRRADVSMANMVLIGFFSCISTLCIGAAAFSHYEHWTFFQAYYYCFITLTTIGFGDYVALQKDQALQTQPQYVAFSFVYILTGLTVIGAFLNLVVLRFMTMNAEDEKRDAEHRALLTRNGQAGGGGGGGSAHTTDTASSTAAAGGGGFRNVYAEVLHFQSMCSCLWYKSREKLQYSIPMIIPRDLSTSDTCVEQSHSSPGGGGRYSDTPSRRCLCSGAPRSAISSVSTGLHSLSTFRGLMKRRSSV
# KCNK3 inh conf – human KCNK3 channel inhibition, confirmation assay; CHO-KCNK3 thallium flux, FluxOR fluorescence; 0% buffer, 100% carvedilol maximal block; shares compounds with KCNK3 block; AID 651638; ratio percent of control, % at 10 µM; hit rate 99% among 2,400;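 active means ratio percent of control, averaged over triplicates, above buffer control mean plus 5 SD, cut at about 64% in these data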;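 further: ratio is the fluorescence rise from min to max over baseline after thallium stimulus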
# KCNK3 noninduced – counter-screen for KCNK3 inhibitors: effect in non-induced cells; hit rate 40% among 2,400; thallium flux ratio (lower = more inhibition) at 10 µM; non-induced KCNK3 parental cells, FluxOR thallium flux; active compounds read low; AID 651747; shares compounds with KCNK3 block;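 active means thallium flux ratio, averaged over three wells, more than 5 SD below the buffer control mean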;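 further: host cells are CHO cells without KCNK3 induction; ratio is peak minus trough fluorescence over baseline then normalized to buffer controls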
# Numbers without * were called inactive; i = inactive; nt = no result given.
SMILES,Kir21 block,KCNQ1 block,hERG rescue,KCNK9 inh,KCNQ1 act,KCNK3 block,KCNK3 inh conf,KCNK3 noninduced
COc1cccc(NC(=O)CN(C)C(=O)/C=C/c2cn(-c3ccccc3)nc2-c2ccc(C)cc2)c1,-1.68,10*,-28.3,i,i,-8.7*,92.0*,i
CC(C)C1=CC(=Nc2ccc(S(N)(=O)=O)cc2)C=C(C(C)C)C1=O,-0.29,i,-13.8,i,i,i,nt,nt
Nc1ccc(Cl)c(-c2nc3ncccc3o2)c1,1.91,i,-4.0,i,i,-11.3*,88.0*,i
c1ccc(CN2CCC(N3CCN(Cc4ccc5c(c4)OCO5)CC3)CC2)cc1,-0.17,i,-12.0,i,i,i,nt,nt
O=C(CC(c1ccccc1)c1ccccc1O)NCc1ccccc1 (stereo not drawn),-1.79,i,-7.0,i,i,-8.84*,95.3*,i
Cc1onc(-c2ccccc2)c1CNS(=O)(=O)c1ccccc1,-2.79,i,-8.9,i,i,i,nt,nt
Cc1cccc(NC(=O)CSc2nnc(-c3ccncc3)n2CC2CCCO2)c1 (stereo not drawn),0.99,i,-2.6,i,i,i,nt,nt
O=C(Nc1ccc(Cl)cc1)Nc1ccccc1CC[N+](=O)[O-],-0.94,8*,-10.5,i,i,-10.6*,82.0*,i
CC(=O)N1c2ccc(S(=O)(=O)N3CCC(C(=O)N4CCN(c5cc(Cl)ccc5C)CC4)CC3)cc2CC1C (stereo not drawn),-0.86,6*,-6.2,i,i,-9.53*,107.7*,i
C/C(=C\C(=O)c1ccc(Cl)cc1)NCc1ccc2c(c1)OCO2,-0.72,i,-6.2,i,i,-9.76*,84.3*,0.155*
O=C(CC1C[C@H](C(=O)N2CCCCC2)[C@@]2(CCc3ccccc3)c3[nH]c4ccccc4c3CCN2C1=O)NCCc1ccccn1 (stereo partly drawn),nt,nt,nt,nt,nt,i,nt,nt
COc1cc(C(=O)Nc2nnc(S(=O)(=O)N3CCCCCC3)s2)cc(OC)c1OC,-0.41,i,-10.7,i,i,i,nt,nt
c1ccc(COn2nnc3ccccc32)c(COn2nnc3ccccc32)c1,-5.7*,i,-9.7,i,i,-9.67*,102.3*,i
CCC(C(=O)O/N=C(\N)c1ccc(Cl)cc1)c1ccccc1 (stereo not drawn),0.03,i,-4.6,-6.63*,i,-10.2*,108.0*,i
COc1ccc(C2=NN(C(=O)c3ccccc3)C(c3ccc(OC)c(OC)c3)C2)cc1OC (stereo not drawn),-0.46,i,-6.7,i,i,i,nt,nt
C=CCOC(=O)/C(=C\c1cccc2ccccc12)NC(=O)c1ccccc1,1.08,i,-6.4,i,i,i,nt,nt
COc1ccc(Br)cc1CN(C)CC(=O)NCCc1ccccc1,-5.54*,i,-10.7,i,i,-10.2*,101.7*,i
Cc1ccc(N(C)S(=O)(=O)c2cc(-c3cnc(C4CC4)o3)ccc2C)cc1,-0.16,i,-12.3,i,i,-10.7*,145.3*,i
CCCCN1CN(S(=O)(=O)c2ccc(OC)cc2)c2nc3ccccc3nc21,1.2,i,-9.0,i,i,-8.89*,90.3*,i
CSc1cccc(NC(=O)/C=C/c2cccc(Cl)c2)c1,0.82,11*,-12.8,i,i,-11.2*,128.3*,0.158*
COC(=O)NCc1ccc2c(c1)OCO2,1.38,i,-8.5,i,i,i,nt,nt
COc1ccccc1CN(C)CC(=O)Nc1ccccc1-c1ccccc1,1.19,i,-21.8,i,i,-8.78*,115.7*,0.137*
CCc1cccc(OCC(=O)Nc2ccccc2N2CCCC2)c1,-0.31,i,-10.1,i,i,-9.11*,119.7*,0.158*
FC(F)Sc1ccc(NC(=S)NC2CCCC2)cc1,-1.08,i,-5.7,i,i,-11.2*,113.3*,i
O=S(=O)(Cc1ccccc1)Oc1ccccc1,-1.6,i,-5.8,i,i,i,nt,nt
SMILES,Kir21 block,KCNQ1 block,hERG rescue,KCNK9 inh,KCNQ1 act,KCNK3 block,KCNK3 inh conf,KCNK3 noninduced
COc1cccc(NC(=O)CN(C)S(=O)(=O)/C=C/c2ccccc2)c1,nt,nt,nt,nt,nt,i,nt,nt
COc1cc(-c2cc(C(=O)Nc3ccccc3N3CCOCC3)c3ccccc3n2)cc(OC)c1OC,1.3,6*,-11.7,i,i,-9.01*,102.0*,0.158*
CCc1c(-c2ccccc2)[n+](=O)c2c(n1[O-])CCC2,-2.58,i,-4.2,i,i,i,nt,nt
COc1ccc(C)cc1NC(=O)c1cccc(C(=O)Nc2cc(C)ccc2OC)c1,0.61,i,-7.0,-8.04*,i,-10.6*,106.3*,i
COCCOC(=O)c1c(C)oc2ccc(OC(=O)c3c(OC)cccc3OC)cc12,-0.98,i,-2.8,i,i,-10.4*,104.0*,i
Cc1cccc(C)c1OCC(=O)Nc1ccc2c(c1)C(=O)NC2=O,-0.61,i,-8.8,i,i,i,nt,nt
COc1ccc(-c2oc(NC(=O)c3ccc(C)cc3)c(C#N)c2-c2ccc(OC)cc2)cc1,2.45,i,-1.1,i,i,i,nt,nt
CC[n+]1c(C)sc2sc3ccccc3c21,-0.02,i,-21.4,i,i,nt,nt,nt
CN(CCOc1ccc(Cl)cc1)C(=O)c1cc(-c2ccco2)nc2ccccc12,0.85,i,-32.2,i,i,-10.4*,117.3*,0.135*
O=C(NNC(=S)NCc1ccccc1)c1ccccc1OC(F)F,-0.2,i,-6.8,i,i,i,nt,nt
C[C@H](CO)N1C[C@H](C)[C@@H](CN(C)S(=O)(=O)c2cccs2)Oc2ccc(NC(=O)Cn3cnnn3)cc2C1=O,nt,nt,nt,nt,nt,i,nt,nt
Cc1ccc(Nc2c(-c3ccccc3O)nc3cnccn23)cc1,1.79,i,-11.8,i,i,-9.18*,115.3*,0.126*
Cc1ccc(NS(=O)(=O)c2ccc(-c3cnc(C4CC4)o3)cc2)c(C)c1,0.68,i,-6.5,i,i,-10.1*,131.7*,0.145*
O=C(NNC(=S)NC(=O)c1ccco1)c1ccc(F)cc1,-0.18,i,-8.1,i,i,i,nt,nt
